Reference: ChEMBL document CHEMBL1806394, “Synthesis, in vitro evaluation and molecular docking studies of new triazole derivatives as antifungal agents” (2011)
≈ marks a conversion by molar mass, not a printed value.

How the values were obtained:
Assay type in all cases: functional
Aspergillus fumigatus = test: Antifungal activity against Aspergillus fumigatus by micro-broth dilution method
Method in brief: (§1)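 MIC80 determined by broth microdilution following NCCLS methods. C. albicans SC5314 and Y0109 and C. neoformans BLS108 served as quality-control strains and were included in every assay. Fluconazole, itraconazole, voriconazole and amphotericin B were run as positive controls.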

Cryptococcus neoformans = test: Antifungal activity against Cryptococcus neoformans BLS108 by micro-broth dilution method; method in brief: as §1
Candida tropicalis = test: Antifungal activity against Candida tropicalis by micro-broth dilution method; method in brief: as §1
Kluyveromyces marxianus = test: Antifungal activity against Candida kefyr by micro-broth dilution method
Candida parapsilosis = test: Antifungal activity against Candida parapsilosis by micro-broth dilution method; conditions: Lodderomyces parapsilosis; method in brief: as §1
Trichophyton rubrum = test: Antifungal activity against Trichophyton rubrum by micro-broth dilution method; method in brief: as §1
Candida albicans [1] = test: Antifungal activity against Candida albicans Y0109 by micro-broth dilution method; method in brief: as §1
Candida albicans [2] = test: Antifungal activity against Candida albicans SC5314 by micro-broth dilution method; method in brief: as §1

Structure (SMILES)	MIC80 (Aspergillus fumigatus)	MIC80 (Cryptococcus neoformans)	MIC80 (Candida tropicalis)	MIC80 (Kluyveromyces marxianus)	MIC80 (Candida parapsilosis)	MIC80 (Trichophyton rubrum)	MIC80 (Candida albicans [1])	MIC80 (Candida albicans [2])
O=C(/C=C/c1cccc(F)c1)Nc1ccc(-n2cnn(CC(O)(Cn3cncn3)c3ccc(F)cc3F)c2=O)cc1 (single isomer, unassigned)	> 64 µg/mL	> 64 µg/mL	> 64 µg/mL	> 64 µg/mL	16 µg/mL (≈ 28.5 µM)	> 64 µg/mL	16 µg/mL (≈ 28.5 µM)	16 µg/mL (≈ 28.5 µM)
O=C(/C=C/c1ccccc1F)Nc1ccc(-n2cnn(CC(O)(Cn3cncn3)c3ccc(F)cc3F)c2=O)cc1 (single isomer, unassigned)	> 64 µg/mL	> 64 µg/mL	4 µg/mL (≈ 7.12 µM)	> 64 µg/mL	4 µg/mL (≈ 7.12 µM)	> 64 µg/mL	1 µg/mL (≈ 1.78 µM)	1 µg/mL (≈ 1.78 µM)
O=C(/C=C/c1ccc(Cl)cc1)Nc1ccc(-n2cnn(CC(O)(Cn3cncn3)c3ccc(F)cc3F)c2=O)cc1 (single isomer, unassigned)	> 64 µg/mL	> 64 µg/mL	> 64 µg/mL	> 64 µg/mL	> 64 µg/mL	> 64 µg/mL	16 µg/mL (≈ 27.7 µM)	4 µg/mL (≈ 6.92 µM)
O=C(/C=C/c1ccc(Cl)c(Cl)c1)Nc1ccc(-n2cnn(CC(O)(Cn3cncn3)c3ccc(F)cc3F)c2=O)cc1 (single isomer, unassigned)	> 64 µg/mL	> 64 µg/mL	4 µg/mL (≈ 6.53 µM)	> 64 µg/mL	64 µg/mL (≈ 105 µM)	> 64 µg/mL	4 µg/mL (≈ 6.53 µM)	4 µg/mL (≈ 6.53 µM)
O=C(/C=C/c1ccc(Br)cc1)Nc1ccc(-n2cnn(CC(O)(Cn3cncn3)c3ccc(F)cc3F)c2=O)cc1 (single isomer, unassigned)	> 64 µg/mL	> 64 µg/mL	> 64 µg/mL	> 64 µg/mL	1 µg/mL (≈ 1.61 µM)	> 64 µg/mL	4 µg/mL (≈ 6.43 µM)	1 µg/mL (≈ 1.61 µM)
O=C(/C=C/c1cccc(Br)c1)Nc1ccc(-n2cnn(CC(O)(Cn3cncn3)c3ccc(F)cc3F)c2=O)cc1 (single isomer, unassigned)	> 64 µg/mL	16 µg/mL (≈ 25.7 µM)	1 µg/mL (≈ 1.61 µM)	> 64 µg/mL	16 µg/mL (≈ 25.7 µM)	> 64 µg/mL	1 µg/mL (≈ 1.61 µM)	1 µg/mL (≈ 1.61 µM)
Cc1ccc(/C=C/C(=O)Nc2ccc(-n3cnn(CC(O)(Cn4cncn4)c4ccc(F)cc4F)c3=O)cc2)cc1 (single isomer, unassigned)	> 64 µg/mL	> 64 µg/mL	4 µg/mL (≈ 7.17 µM)	> 64 µg/mL	> 64 µg/mL	> 64 µg/mL	4 µg/mL (≈ 7.17 µM)	1 µg/mL (≈ 1.79 µM)
Cc1cccc(/C=C/C(=O)Nc2ccc(-n3cnn(CC(O)(Cn4cncn4)c4ccc(F)cc4F)c3=O)cc2)c1C (single isomer, unassigned)	> 64 µg/mL	> 64 µg/mL	16 µg/mL (≈ 28 µM)	> 64 µg/mL	> 64 µg/mL	> 64 µg/mL	4 µg/mL (≈ 7 µM)	1 µg/mL (≈ 1.75 µM)
COc1ccc(/C=C/C(=O)Nc2ccc(-n3cnn(CC(O)(Cn4cncn4)c4ccc(F)cc4F)c3=O)cc2)cc1 (single isomer, unassigned)	> 64 µg/mL	> 64 µg/mL	> 64 µg/mL	> 64 µg/mL	> 64 µg/mL	> 64 µg/mL	> 64 µg/mL	4 µg/mL (≈ 6.97 µM)
COc1ccc(/C=C/C(=O)Nc2ccc(-n3cnn(CC(O)(Cn4cncn4)c4ccc(F)cc4F)c3=O)cc2)cc1OC (single isomer, unassigned)	> 64 µg/mL	> 64 µg/mL	1 µg/mL (≈ 1.66 µM)	> 64 µg/mL	4 µg/mL (≈ 6.63 µM)	> 64 µg/mL	1 µg/mL (≈ 1.66 µM)	1 µg/mL (≈ 1.66 µM)
COc1ccc(OC)c(/C=C/C(=O)Nc2ccc(-n3cnn(CC(O)(Cn4cncn4)c4ccc(F)cc4F)c3=O)cc2)c1 (single isomer, unassigned)	> 64 µg/mL	> 64 µg/mL	> 64 µg/mL	> 64 µg/mL	1 µg/mL (≈ 1.66 µM)	> 64 µg/mL	16 µg/mL (≈ 26.5 µM)	1 µg/mL (≈ 1.66 µM)
O=C(/C=C/c1ccc([N+](=O)[O-])cc1)Nc1ccc(-n2cnn(CC(O)(Cn3cncn3)c3ccc(F)cc3F)c2=O)cc1 (single isomer, unassigned)	> 64 µg/mL	> 64 µg/mL	> 64 µg/mL	> 64 µg/mL	1 µg/mL (≈ 1.7 µM)	> 64 µg/mL	> 64 µg/mL	> 64 µg/mL
O=C(/C=C/c1cccc([N+](=O)[O-])c1)Nc1ccc(-n2cnn(CC(O)(Cn3cncn3)c3ccc(F)cc3F)c2=O)cc1 (single isomer, unassigned)	> 64 µg/mL	> 64 µg/mL	0.25 µg/mL (≈ 0.425 µM)	16 µg/mL (≈ 27.2 µM)	0.0039 µg/mL (≈ 0.00663 µM)	64 µg/mL (≈ 109 µM)	0.00024 µg/mL (≈ 0.000408 µM)	0.00024 µg/mL (≈ 0.000408 µM)
O=C(/C=C/c1ccccc1[N+](=O)[O-])Nc1ccc(-n2cnn(CC(O)(Cn3cncn3)c3ccc(F)cc3F)c2=O)cc1 (single isomer, unassigned)	> 64 µg/mL	> 64 µg/mL	1 µg/mL (≈ 1.7 µM)	> 64 µg/mL	1 µg/mL (≈ 1.7 µM)	> 64 µg/mL	1 µg/mL (≈ 1.7 µM)	1 µg/mL (≈ 1.7 µM)
N#Cc1cccc(/C=C/C(=O)Nc2ccc(-n3cnn(CC(O)(Cn4cncn4)c4ccc(F)cc4F)c3=O)cc2)c1 (single isomer, unassigned)	> 64 µg/mL	> 64 µg/mL	64 µg/mL (≈ 113 µM)	> 64 µg/mL	16 µg/mL (≈ 28.1 µM)	> 64 µg/mL	16 µg/mL (≈ 28.1 µM)	16 µg/mL (≈ 28.1 µM)
C[C@@H]1[C@H](O)[C@@H](C)/C=C/C=C/C=C/C=C/C=C/C=C/C=C/[C@H](O[C@@H]2O[C@H](C)[C@@H](O)[C@H](N)[C@@H]2O)C[C@@H]2O[C@](O)(C[C@@H](O)C[C@@H](O)[C@H](O)CC[C@@H](O)C[C@@H](O)CC(=O)O[C@H]1C)C[C@H](O)[C@H]2C(=O)O [AMPHOTERICIN B]	1 µg/mL (≈ 1.08 µM)	1 µg/mL (≈ 1.08 µM)	1 µg/mL (≈ 1.08 µM)	0.25 µg/mL (≈ 0.271 µM)	0.25 µg/mL (≈ 0.271 µM)	4 µg/mL (≈ 4.33 µM)	0.25 µg/mL (≈ 0.271 µM)	0.25 µg/mL (≈ 0.271 µM)
OC(Cn1cncn1)(Cn1cncn1)c1ccc(F)cc1F [FLUCONAZOLE]	> 64 µg/mL	1 µg/mL (≈ 3.27 µM)	1 µg/mL (≈ 3.27 µM)	4 µg/mL (≈ 13.1 µM)	0.25 µg/mL (≈ 0.816 µM)	1 µg/mL (≈ 3.27 µM)	0.25 µg/mL (≈ 0.816 µM)	0.25 µg/mL (≈ 0.816 µM)
CCC(C)n1ncn(-c2ccc(N3CCN(c4ccc(OCC5COC(Cn6cncn6)(c6ccc(Cl)cc6Cl)O5)cc4)CC3)cc2)c1=O (configuration not stated) [ITRACONAZOLE]	0.0625 µg/mL (≈ 0.0886 µM)	0.0625 µg/mL (≈ 0.0886 µM)	0.0625 µg/mL (≈ 0.0886 µM)	0.0625 µg/mL (≈ 0.0886 µM)	0.0625 µg/mL (≈ 0.0886 µM)	0.0625 µg/mL (≈ 0.0886 µM)	0.0625 µg/mL (≈ 0.0886 µM)	0.0625 µg/mL (≈ 0.0886 µM)
C[C@@H](c1ncncc1F)[C@](O)(Cn1cncn1)c1ccc(F)cc1F [VORICONAZOLE]	0.0039 µg/mL (≈ 0.0112 µM)	0.0039 µg/mL (≈ 0.0112 µM)	0.0039 µg/mL (≈ 0.0112 µM)	0.0039 µg/mL (≈ 0.0112 µM)	0.0039 µg/mL (≈ 0.0112 µM)	0.0156 µg/mL (≈ 0.0447 µM)	0.0039 µg/mL (≈ 0.0112 µM)	0.0039 µg/mL (≈ 0.0112 µM)
